Assay [1] has as its target Human immunodeficiency virus type 1 reverse transcriptase (Human immunodeficiency virus 1, UniProt Q72547, Y181C). Kind of assay: Inhibitory activity against HIV-1 Y181C Reverse transcriptase (RT). The method in brief:
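The enzyme was either p66/p51 heterodimer purified to near homogeneity or crude E. coli lysate containing the mutant RT. Inhibitory concentration was measured in an RT enzyme assay.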

The target of assay [2] is Human immunodeficiency virus type 1 reverse transcriptase (Human immunodeficiency virus 1, UniProt Q72547). Kind of assay: Inhibitory concentration against HIV-1 wild type Reverse transcriptase (RT).

Structures are written as SMILES.

A word on the IC50: it is the concentration that gives 50% inhibition. Low values mean higher potency, high ones lower potency.

`CCN1c2ncccc2C(=O)N(C)c2ccc(-c3ccc(O)nc3)nc21`: the IC50 is above 1000 nM in assay [1] and 1100 nM in assay [2].
Taken in the same sequence, the figures for `CCN1c2ncccc2C(=O)Nc2c(C)cc(Cl)nc21` were 800 nM and 10 nM.
Taken in the same sequence, the figures for `COc1ccc2c(n1)N(C1CC1)c1ncccc1C(=O)N2C` were 1100 nM and 120 nM.
Taken in the same sequence, the figures for `CCN1c2ncccc2C(=O)N(C)c2ccc(/C=C/C(N)=O)nc21` were 2400 nM and 250 nM.
`CCN1c2ncccc2C(=O)N(C)c2ccc(-c3cccc(OC)c3)nc21`: the IC50 was determined as 210 nM in assay [1] and 150 nM in assay [2].
`CCN1c2ncccc2C(=O)N(C)c2ccc(N3CCCC3)nc21`: the IC50 turned out to be 3800 nM in assay [1] and 20 nM in assay [2].
For `CCNc1ccc2c(n1)N(CC)c1ncccc1C(=O)N2C`, the IC50 worked out at 1300 nM in assay [1] and 230 nM in assay [2].
For the molecule `CN1C(=O)c2cccnc2N(C2CC2)c2nc(Br)ccc21`, the results for the IC50 in assay [1] and in assay [2] were 2100 nM and 30 nM, respectively.
On to `CCN1c2ncccc2C(=O)N(C)c2ccc(-c3cc[nH]n3)nc21`, for which the IC50 is 290 nM in assay [1] and 390 nM in assay [2].
Regarding `CCN1c2ncccc2C(=O)N(C)c2ccc(-c3ccco3)nc21`, the IC50 stood at 160 nM in assay [1] and 110 nM in assay [2].
`CCN1c2ncccc2C(=O)N(C)c2ccc(-c3cccc(O)c3)nc21`: the IC50 was 180 nM in assay [1] and 100 nM in assay [2].
Regarding `CCN1c2ncccc2C(=O)Nc2c(C)cc(N(C)CCO)nc21`, the values for the IC50 in assay [1] and in assay [2] were above 1000 nM and 10 nM, respectively.
Regarding `CCN1c2ncccc2C(=O)N(C)c2ccc(/C=C/C(=O)OC)nc21`, the IC50 in assay [1] turned out to be 670 nM; in assay [2], 180 nM.
Take `CN1C(=O)c2cccnc2N(C2CC2)c2nc(Cl)ccc21`: it took 920 nM to reach half-maximal inhibition in assay [1] (IC50).
Turning to `CCN1c2ncccc2C(=O)Nc2c(C)cc(N3CCC(O)C3)nc21` (centres undefined), the IC50 in assay [1] was above 1000 nM; in assay [2] it was 40 nM.
On to `CCN1c2ncccc2C(=O)N(C)c2ccc(N3CC=CC3)nc21`, for which the values for the IC50 in assay [1] and in assay [2] were 640 nM and 30 nM, respectively.
In the same order, the values of `CCN1c2ncccc2C(=O)N(C)c2ccc(-n3cccn3)nc21` are 560 nM and 310 nM.
Take `CCN1c2ncccc2C(=O)Nc2c(C)cc(C(C)C)nc21`: the IC50 was above 1000 nM in assay [1] and 1000 nM in assay [2].
For the molecule `CCN1c2ncccc2C(=O)N(C)c2ccc(-c3ccccc3OC)nc21`, the IC50 in assay [1] came to 2500 nM; in assay [2], 820 nM.
Take `CCN1c2ncccc2C(=O)N(C)c2ccc(-c3cccs3)nc21`: the IC50 worked out at 420 nM in assay [1] and 140 nM in assay [2].
Taken in the same sequence, the figures for `CCN1c2ncccc2C(=O)N(C)c2ccc(-c3ccc(OC)nc3)nc21` were 3000 nM and 1200 nM.
On to `CCN1c2ncccc2C(=O)N(C)c2ccc(N3CCOCC3)nc21`, for which the IC50 in assay [1] is above 1000 nM; in assay [2], 400 nM.
In the case of `CCN1c2ncccc2C(=O)N(C)c2ccc(N(C)C)nc21`, the IC50 stood at 770 nM in assay [1] and 70 nM in assay [2].
Taken in the same sequence, the figures for `CCN1c2ncccc2C(=O)N(C)c2ccc(OC)nc21` were 600 nM and 40 nM.
Taken in the same sequence, the figures for `CN1C(=O)c2cccnc2N(C2CC2)c2nc(-c3cccnc3)ccc21` were 440 nM and 180 nM.
For `CCN1c2ncccc2C(=O)N(C)c2ccc(=O)[nH]c21`, the IC50 in assay [1] is above 1000 nM; in assay [2], 470 nM.
For `CCN1c2ncccc2C(=O)N(C)c2ccc(-c3ccsc3)nc21`, the figures for the IC50 in assay [1] and in assay [2] were 300 nM and 100 nM, respectively.
As for `Cc1cc(C)c2c(n1)N(C1CC1)c1ncccc1C(=O)N2`, the figures for the IC50 in assay [1] and in assay [2] were 1200 nM and 70 nM, respectively.
As for `CCN1c2ncccc2C(=O)N(C)c2ccc(C)nc21`, the IC50 stood at 1200 nM in assay [1] and 120 nM in assay [2].
Taken in the same sequence, the figures for `CCN1c2ncccc2C(=O)Nc2c(C)cc(NCCO)nc21` were above 1000 nM and 90 nM.
On to `CCN1c2ncccc2C(=O)N(C)c2ccc(-c3ncco3)nc21`, for which the IC50 in assay [1] is 820 nM; in assay [2] it was 220 nM.
In the same order, the values of `CCN1c2ncccc2C(=O)N(C)c2ccc(NC)nc21` are 710 nM and 190 nM.
As to `CCN1c2ncccc2C(=O)Nc2c(C)cc(C)nc21`, the IC50 in assay [1] was above 1000 nM; in assay [2] it was 20 nM.
Turning to `CCN1c2ncccc2C(=O)N(C)c2ccc(-c3ccccn3)nc21`, the values for the IC50 in assay [1] and in assay [2] were 1600 nM and 180 nM, respectively.
Taken in the same sequence, the figures for `Cc1cc(Cl)nc2c1NC(=O)c1cccnc1N2C1CC1` were 780 nM and 20 nM.
In the case of `CCN1c2ncccc2C(=O)Nc2c(C)cc(NCCCO)nc21`, the values for the IC50 in assay [1] and in assay [2] were above 1000 nM and 90 nM, respectively.
`CCN1c2ncccc2C(=O)N(C)c2ccc(-c3cccc(N)c3)nc21`: the IC50 in assay [1] is 560 nM. In other words, the sub-micromolar range.
With `CCN1c2ncccc2C(=O)Nc2c(C)cc(C(C)(C)C)nc21`, the 50% inhibitory concentration (IC50) in assay [1] and in assay [2] was above 1000 nM each time.
`C#Cc1ccc2c(n1)N(CC)c1ncccc1C(=O)N2C`: the IC50 turned out to be 420 nM in assay [1] and 140 nM in assay [2].
With `CCN1c2ncccc2C(=O)N(C)c2ccc(-c3ccoc3)nc21`, the IC50 in assay [1] stood at 110 nM; in assay [2], 40 nM.
Turning to `C/C=C/Nc1ccc2c(n1)N(CC)c1ncccc1C(=O)N2C`, the IC50 in assay [1] was above 1000 nM; in assay [2] it was 390 nM.
On to `CN1C(=O)c2cccnc2N(C2CC2)c2nc(-c3ccncc3)ccc21`, for which the IC50 was 320 nM in assay [1] and 150 nM in assay [2].
Turning to `CCN1c2ncccc2C(=O)N(C)c2ccc(N)nc21`, the IC50 in assay [1] and in assay [2] was above 1000 nM in each case.
Take `CCN1c2ncccc2C(=O)Nc2c(C)cc(SC)nc21`: the IC50 in assay [1] was above 1000 nM; in assay [2], 20 nM.
On to `CCN1c2ncccc2C(=O)N(C)c2ccc(-c3ncc[nH]3)nc21`, for which the values for the IC50 in assay [1] and in assay [2] were 190 nM and 130 nM, respectively.
Taken in the same sequence, the figures for `CCN1c2ncccc2C(=O)N(C)c2ccc(-c3cnco3)nc21` were 560 nM and 110 nM.
With `CCN1c2ncccc2C(=O)N(C)c2ccc(-c3nccs3)nc21`, the IC50 came to 240 nM in assay [1] and 100 nM in assay [2].
With `CCN1c2ncccc2C(=O)N(C)c2ccc(-c3ccc[nH]3)nc21`, the IC50 in assay [1] and in assay [2] was 70 nM each time.
On to `CCN1c2ncccc2C(=O)N(C)c2ccc(N3CCCCC3)nc21`, for which the values for the IC50 in assay [1] and in assay [2] were above 1000 nM and 300 nM, respectively.
Regarding `CCN1c2ncccc2C(=O)N(C)c2ccc(-c3cnc[nH]3)nc21`, the IC50 amounted to 740 nM in assay [1] and 3700 nM in assay [2].
Taken in the same sequence, the figures for `CCN1c2ncccc2C(=O)N(C)c2ccc(-c3cncs3)nc21` were 1100 nM and 380 nM.
In the same order, the values of `CCc1cc(C)c2c(n1)N(CC)c1ncccc1C(=O)N2` are 1700 nM and 90 nM.
Regarding `CCN1c2ncccc2C(=O)N(C)c2ccc(-c3ccccc3)nc21`, the IC50 in assay [1] amounted to 1400 nM; in assay [2] it was 230 nM.
`CCN1c2ncccc2C(=O)N(C)c2cccnc21` gave an IC50 in assay [1] of 2200 nM.
Take `CCN1c2ncccc2C(=O)Nc2c(C)ccnc21`: the results for the IC50 in assay [1] and in assay [2] were 1800 nM and 40 nM, respectively.
Consider `CCN1c2ncccc2C(=O)Nc2c(C)cc(N3CCSCC3)nc21`, for which the values for the IC50 in assay [1] and in assay [2] were above 1000 nM and 150 nM, respectively.

The record behind these values is ChEMBL document CHEMBL1128204, “Novel non-nucleoside inhibitors of human immunodeficiency virus type 1 (HIV-1) reverse transcriptase. 4. 2-Substituted dipyridodiazepinones as potent inhibitors of both wild-type and cysteine-181 HIV-1 reverse transcriptase enzymes” (J Med Chem, 1995).
